Assay results as given in ChEMBL document CHEMBL1142490, “2-Phenyl-imidazo[1,2-a]pyridine compounds containing hydrophilic groups as potent and selective ligands for peripheral benzodiazepine receptors: synthesis, binding affinity and electrophysiological studies” (J Med Chem, 2008).
Where “and” joins values, the source holds several entries; their conditions need not be identical. Identical values can stand only once. Calls of active or inactive are those of the source. No cut-off for these calls is given here.

Key:
[1] = molecular target: Translocator protein (Rattus norvegicus, UniProt P16257); test: Displacement of [3H]PK11195 from peripheral benzodiazepine receptor in Sprague-Dawley rat cerebral cortex membrane by liquid scintillation counting; type: tissue-based
In short: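 Rat cerebral cortex membranes are washed in PBS, pH 7.4. Incubation with [3H]-ligand (1 nM final), 0.15–0.20 mg protein, 90 min. Filtration on PEI-presoaked GF/B filters, then scintillation counting. Nonspecific binding defined with 10 µM unlabelled ligand. Ki from three experiments in duplicate.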

[2] = Displacement of [3H]flunitrazepam from central benzodiazepine receptor in Sprague-Dawley rat cerebral cortex membrane by liquid scintillation counting; type: tissue-based
In short: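 Rat cortical membranes in 50 mM Tris-HCl, pH 7.4, 0.4–0.5 mg protein. Incubated with [3H]flunitrazepam (0.5 nM final) for 60 min at 0 °C. Filtration, then scintillation counting. Nonspecific binding defined with 5 µM diazepam. Ki from three experiments in duplicate.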

[3] = molecular target: T1, GABA-A receptor; alpha-1/beta-2/gamma-2 (Homo sapiens) (UniProt P14867+P47870+P18507); test: Agonist activity at human recombinant GABAA alpha-1-beta-2-gamma-2L receptor expressed in Xenopus oocytes assessed as change in GABA-induced chloride current amplitude at 1 uM by voltage clamp technique; type: functional, cell-based; settings: Oocyte
In short: (§1)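 Xenopus oocytes (stage V–VI, defolliculated) are nuclear-injected with human α1, β2 and γ2L cDNAs (1:1:1) and recorded about 24 h later. Two-electrode voltage clamp at -70 mV, MBS perfusion, room temperature. […] Reported as percent change from control; 5–10 oocytes per concentration.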

[4] = molecular target: T1, GABA-A receptor; alpha-1/beta-2/gamma-2 (Homo sapiens); test: Agonist activity at human recombinant GABAA alpha-1-beta-2-gamma-2L receptor expressed in Xenopus oocytes assessed as change in GABA-induced chloride current amplitude at 10 uM by voltage clamp technique; type: functional, cell-based; settings: Oocyte; in short: as §1
[5] = species on record: Rattus norvegicus; test: Selectivity ratio of Ki for central benzodiazepine receptor to Ki for peripheral benzodiazepine receptor in Sprague-Dawley rat cerebral cortex membrane; type: tissue-based
[6] = molecular target: T1, GABA-A receptor; alpha-1/beta-2/gamma-2 (Homo sapiens); test: Agonist activity at human recombinant GABAA alpha-1-beta-2-gamma-2L receptor expressed in Xenopus oocytes assessed as inhibition of GABA-induced chloride current amplitude at 10 uM in presence of 10 uM flumazenil by voltage clamp technique; type: functional, cell-based; settings: Oocyte
In short: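 Two-electrode voltage clamp (-70 mV) of oocytes expressing human α1β2γ2L GABAA receptors. Percent change of GABA response by compound at 10 µM measured with and without flumazenil at 10 µM. Mean of four oocytes ± SEM.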

[7] = species on record: Rattus norvegicus; test: Agonist activity at GABAA alpha-1-beta-2-gamma-2L receptor in Sprague-Dawley rat hippocampal CA1 pyramidal neurons assessed as inhibition of miniature inhibitory postsynaptic current decay time at 30 uM after 30 mins in presence of 1 uM finasteride by whole-cell patch clamp technique; type: functional, tissue-based; settings: Hippocampus
In short: (§2)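 Rat hippocampal slices, whole-cell mIPSC recording from CA1 pyramidal neurons at -65 mV. Compound (30 µM) co-applied with finasteride (1 µM) for 30 min. Change in mIPSC amplitude or decay averaged over a 3 min period and given as mean percent change, n = 6.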

[8] = species on record: Rattus norvegicus; test: Agonist activity at GABAA alpha-1-beta-2-gamma-2L receptor in Sprague-Dawley rat hippocampal CA1 pyramidal neurons assessed as increase in miniature inhibitory postsynaptic current amplitude at 30 uM after 30 mins by whole-cell patch clamp technique; type: functional, tissue-based; settings: Hippocampus
In short: (§3)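 Coronal hippocampal slices (300 µm) from male Sprague-Dawley rats anesthetized with ketamine (250 mg/kg i.p.) are recovered in ACSF, 40 min at 34 °C, then 30 min at room temperature. Whole-cell recordings of mIPSCs from CA1 pyramidal neurons at -65 mV, CsCl-based internal with QX-314. Compound bath-perfused at 30 µM for 30 min. Readout is mIPSC amplitude or decay time versus the pre-drug control.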

[9] = species on record: Rattus norvegicus; test: Agonist activity at GABAA alpha-1-beta-2-gamma-2L receptor in Sprague-Dawley rat hippocampal CA1 pyramidal neurons assessed as increase in miniature inhibitory postsynaptic current decay time at 30 uM after 30 mins by whole-cell patch clamp technique; type: functional, tissue-based; settings: Hippocampus; in short: as §3
[10] = species on record: Rattus norvegicus; test: Agonist activity at GABAA alpha-1-beta-2-gamma-2L receptor in Sprague-Dawley rat hippocampal CA1 pyramidal neurons assessed as inhibition of miniature inhibitory postsynaptic current amplitude at 30 uM after 30 mins in presence of 1 uM finasteride by whole-cell patch clamp technique; type: functional, tissue-based; settings: Hippocampus; in short: as §2

Sequence of Translocator protein (P16257 whole entry, looked up): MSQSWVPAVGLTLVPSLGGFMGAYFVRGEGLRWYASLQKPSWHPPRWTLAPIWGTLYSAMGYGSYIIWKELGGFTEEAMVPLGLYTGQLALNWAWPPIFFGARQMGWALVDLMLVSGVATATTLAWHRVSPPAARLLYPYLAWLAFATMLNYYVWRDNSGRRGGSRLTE

For `CCCN(CCC)C(=O)Cc1c(-c2ccc(N)cc2)nc2c(Cl)cc(Cl)cn12` [listing 1 of 3 here], the Ki [1] was 2.22 nM and the Ki [2] was 246 nM.

Molecule `CCCN(CCC)C(=O)Cc1c(-c2ccc(Cl)c(NC(=O)CCC(=O)O)c2)nc2c(Cl)cc(Cl)cn12` has an Activity [3] of 11.5%, a Ki [1] of 14.4 nM and an Activity [4] of 10%. The Ki [2] was over 10 nM.

In the case of `CCCN(CCC)C(=O)Cc1c(-c2ccc(N)cc2)nc2c(Cl)cc(Cl)cn12` [listing 2 of 3 here], the Activity [3] is reported as 8.1% and 29.9%.

`CCCN(CCC)C(=O)Cc1c(-c2nccs2)nc2c(Cl)cc(Cl)cn12` showed an Activity [3] of 6.3%, a Ki [1] of 2.07 nM and an Activity [4] of 60.6%. It also gave a Ki [2] of over 10 nM.

In the case of `CCCN(CCC)C(=O)Cc1c(-c2ccc(OC(=O)CCC(=O)OC)cc2)nc2c(Cl)cc(Cl)cn12`, the Activity [3] is reported as 16.6%, the Ki [1] is reported as 1.69 nM and the Activity [4] is reported as 37.5%. The Ki [2] was over 10 nM.

Molecule `CCCN(CCC)C(=O)Cc1c(-c2ccc(Cl)cc2)nc2c(NC(=O)CCC(=O)O)cccn12` has an Activity [3] of 1.3%, a Ki [1] of 285 nM and an Activity [4] of 12.3%. For the same molecule, the Ki [2] was over 10 nM.

With `COc1ccc(-c2nc3c(Cl)cc(Cl)cn3c2CC(=O)N(C)c2ccccc2)cc1` the Activity [3] was -8.1%, the Ki [1] was 0.23 nM and the Activity [4] was -8%. For the same molecule, the Ki [2] was 1000 nM.

Molecule `CCCN(CCC)C(=O)Cc1c(-c2ccc(O)cc2)nc2c(Cl)cc(Cl)cn12` has an Activity [3] of -3.9%, a Ki [1] of 1.31 nM and an Activity [4] of 23.8%. For the same molecule, the Ki [2] was over 10 nM and the Ratio Ki [5] was over 1000.

For `CCCCN(C)C(=O)Cc1c(-c2ccc(O)cc2)nc2c(Cl)cc(Cl)cn12`, the Activity [3] was 7.9%, the Ki [1] was 0.87 nM and the Activity [4] was -23.6%. It also gave a Ki [2] of 2930 nM.

Molecule `CCCN(CCC)C(=O)Cc1c(-c2ccc(Cl)c(N)c2)nc2c(Cl)cc(Cl)cn12` [listing 1 of 3 here] has a Ki [1] of 0.33 nM and a Ki [2] of over 10 nM.

In the case of `CCCCN(C)C(=O)Cc1c(-c2ccc(OC)cc2)nc2c(Cl)cc(Cl)cn12`, the Activity [3] is reported as 24.8%, the Ki [1] is reported as 0.73 nM and the Activity [4] is reported as -16.5%. It also gave a Ki [2] of over 10 nM.

`CCCN(CCC)C(=O)Cc1c(-c2ccc(OC(=O)CN)cc2)nc2c(Cl)cc(Cl)cn12` gave an Activity [3] of 26.6%, a Ki [1] of 1.52 nM and an Activity [4] of 71%. The Ki [2] was over 10 nM.

In the case of `CCCN(CCC)C(=O)Cc1c(-c2ccc(N)cc2)nc2c(Cl)cc(Cl)cn12` [listing 3 of 3 here], the Ki [1] is reported as 2.76 nM and the Ki [2] is reported as 1020 nM.

`CN(C(=O)Cc1c(-c2nccs2)nc2c(Cl)cc(Cl)cn12)c1ccccc1` gave an Activity [3] of -1.2%, a Ki [1] of 1.44 nM and an Activity [4] of 19.4%. It also gave a Ki [2] of over 10 nM.

In the case of `CCCN(CCC)C(=O)Cc1c(-c2ccc(Cl)cc2)nc2c(NC(=O)CCCC(=O)O)cccn12`, the Activity [3] is reported as 7.3%, the Ki [1] is reported as 118 nM and the Activity [4] is reported as -1.9%. It also gave a Ki [2] of over 10 nM.

Molecule `CCCN(CCC)C(=O)Cc1c(-c2ccc(Cl)c(N)c2)nc2c(Cl)cc(Cl)cn12` [listing 2 of 3 here] has a Ki [1] of 0.45 nM.

With `CCCN(CCC)C(=O)Cc1c(-c2ccc(Cl)cc2)nc2c(NC(=O)CCC(=O)OCC)cccn12` the Ki [1] was 0.86 nM and the Ki [2] was over 10 nM.

`CN(C(=O)Cc1c(-c2ccc(O)cc2)nc2c(Cl)cc(Cl)cn12)c1ccccc1` showed an Activity [3] of -5.9%, a Ki [1] of 0.32 nM and an Activity [4] of 6.7%. The Ki [2] was 5130 nM and the Ratio Ki [5] was over 1000.

With `CCCN(CCC)C(=O)Cc1c(-c2ccc(Cl)cc2)nc2c(NC(=O)CN)cccn12` the Ki [1] was 14.2 nM and the Ki [2] was over 10 nM.

Molecule `CCCN(CCC)C(=O)Cc1c(-c2ccc(Cl)cc2)nc2c(NC(=O)CC(=O)O)cccn12` has an Activity [3] of 9.6%, a Ki [1] of 193 nM and an Activity [4] of 19.8%. For the same molecule, the Ki [2] was over 10 nM.

In the case of `CCCCN(C)C(=O)Cc1c(-c2ccc(Cl)c(N)c2)nc2c(Cl)cccn12`, the Activity [3] is reported as 9.5%, the Ki [1] is reported as 1.04 nM and the Activity [4] is reported as 10.7%. The Ki [2] was 194 nM and the Ratio Ki [5] was 187.

For `CCCN(CCC)C(=O)Cc1c(-c2ccc(Cl)c(N)c2)nc2c(Cl)cc(Cl)cn12` [listing 3 of 3 here], the Activity [3] was -6.2% and -2.9%.

With `CCC(C)N(C)C(=O)c1cc2ccccc2c(-c2ccccc2Cl)n1` (configuration not stated) [PK-11195] the Activity [3] was 4.9%, the Activity [4] was 9.4% and the Ki [2] was over 10 nM.

Work on `CCCCN(C)C(=O)Cc1c(-c2ccc(Cl)c([N+](=O)[O-])c2)nc2c(Cl)cc(Cl)cn12` yielded an Activity [3] of -10.2%, a Ki [1] of 0.3 nM and an Activity [4] of -9.6%.

With `CCCCN(C)C(=O)Cc1c(-c2ccc(Cl)c([N+](=O)[O-])c2)nc2c(Cl)cccn12` the Activity [3] was 12.1%, the Ki [1] was 1.16 nM and the Activity [4] was -20%. For the same molecule, the Ki [2] was over 10 nM.

For `CCCN(CCC)C(=O)Cc1c(-c2ccc(OC)cc2)nc2c(Cl)cc(Cl)cn12`, the Activity [3] was 8.8%, the Activity [6] was “inactive” and the Ki [1] was 0.31 nM. For the same molecule, the Activity [4] was 55.9% and the Ki [2] was over 10 nM.

For `CCCN(CCC)C(=O)Cc1c(-c2ccc(Cl)c([N+](=O)[O-])c2)nc2c(Cl)cc(Cl)cn12`, the Activity [3] was 14.9%, the Ki [1] was 0.24 nM and the Activity [7] was “inactive”. For the same molecule, the Activity [4] was 9.6%, the Activity [8] was “Active” and the Ki [2] was over 10 nM. For the same molecule, the Activity [9] was “Active” and the Activity [10] was “inactive”.

Work on `CCCCN(C)C(=O)Cc1c(-c2ccc(Cl)c(N)c2)nc2c(Cl)cc(Cl)cn12` yielded a Ki [1] of 0.78 nM, a Ki [2] of 535 nM and a Ratio Ki [5] of 686.

With `CCCN(CCC)C(=O)Cc1c(-c2ccc([N+](=O)[O-])cc2)nc2c(Cl)cc(Cl)cn12` the Activity [3] was -4.2%, the Ki [1] was 0.15 nM and the Activity [4] was -16.6%. It also gave a Ki [2] of over 10 nM.
